In ChEMBL document CHEMBL1137100, “Design, synthesis, and antiviral activity of certain 3-substituted 2,5,6-trichloroindole nucleosides” (J Med Chem, 2004) one finds IC50 data, which are given here for 23 molecules.

Assay [1] has as its system Human alphaherpesvirus 1. Briefly: Inhibitory concentration required against herpes simplex virus type-1 (HSV-1) expressed in BSC-1 cells was determined by ELISA assay. The class given is functional, organism-based. Particulars: Human alphaherpesvirus 1, BSC-1. The method in brief: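 HSV-1 KOS strain. BSC-1 cells, 10 000 per well in MEM(E) with 10% calf serum, incubated overnight at 37 °C, then drug plus virus at 100 pfu/well, quadruplicate wells, 3 days at 37 °C. Detection with HRP-conjugated rabbit anti-HSV-1 antibody and TMB substrate, stopped with H₂SO₄ after 15 min, absorbance at 450 and 570 nm. IC50 by regression vs log10 concentration; acyclovir as positive control.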

The test system of assay [2] is Human betaherpesvirus 5. Briefly: Inhibitory concentration required against human cytomegalovirus (HCMV) expressed in HFF cells was determined by plaque reduction assay. The class given is functional, organism-based. Particulars: Human betaherpesvirus 5, HFF. The gist of the method: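 HCMV Towne strain, isolate P₀. HFF monolayers infected with about 100 pfu per cm²; after adsorption, compound (diluted from 10 mg/mL DMSO stock) added at four to eight concentrations in duplicate wells. Incubated 7–10 days at 37 °C, fixed and stained with crystal violet, plaques counted microscopically. IC50 from regression of % plaque reduction vs log10 concentration; ganciclovir as positive control.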

The subject of assay [3] is HFF. Briefly: Cytotoxicity produced in stationary HFF cells was determined by microscopic inspection of uninfected cells. The class given is functional, cell-based. Particulars: Homo sapiens. The gist of the method:
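Uninfected stationary HFF cells inspected microscopically for cytotoxicity, scored at the time of HCMV plaque enumeration (7–10 days at 37 °C), duplicate wells. Compounds from 10 mg/mL DMSO stocks diluted in growth medium. IC50 from linear regression of % inhibition vs log10 concentration.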

The nature of assay [4]: Cytotoxicity against KB cells was determined by crystal violet staining and spectrophotometric quantitation of dye eluted from stained cells. The assay is classed as functional, cell-based. The gist of the method:
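KB cells seeded at 3000–5000 per well, incubated overnight at 37 °C, then exposed to compound at six to eight concentrations for 48 h at 37 °C in CO₂ (two population doublings). Fixed with 95% ethanol, stained with 0.1% crystal violet, dye eluted with acidified ethanol, read at 570 nm. IC50 by linear regression of % inhibition vs log10 concentration.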

With `CC(=O)OC[C@H]1OC(n2c(Cl)c(C=O)c3cc(Cl)c(Cl)cc32)[C@H](O)[C@@H]1O` (some centres not stated), the IC50 is 20 µM in assay [1], below 0.1 µM in assay [2], 32 µM in assay [3] and 35 µM in assay [4].

As to `CC(=O)OC[C@H]1OC(n2c(Br)c(C=O)c3cc(Cl)c(Cl)cc32)[C@H](O)[C@@H]1O` (some centres not stated), the IC50 in assay [1] amounted to 15 µM; in assay [2], 0.32 µM; in assay [3] it was 32 µM; in assay [4], 40 µM.

In the case of `OC[C@H]1O[C@@H](n2c(Br)nc3cc(Cl)c(Cl)cc32)C(O)[C@@H]1O` (single isomer, unassigned), the IC50 is 130 µM in assay [1], 0.7 µM in assay [2] and above 100 µM in assay [4].

In the case of `OC[C@H]1O[C@@H](n2c(Cl)nc3cc(Cl)c(Cl)cc32)C(O)[C@@H]1O` (single isomer, unassigned), the IC50 amounted to 2.9 µM in assay [2] and 210 µM in assay [4].

With `OC[C@H]1OC(n2c(Cl)c(Cl)c3cc(Cl)c(Cl)cc32)C(O)[C@@H]1O` (single isomer, unassigned), the IC50 in assay [1] worked out at 45 µM; in assay [2], 38 µM; in assay [3], 32 µM; in assay [4], 80 µM.

As for `O=Cc1c(Br)n(C2O[C@H](CO)[C@@H](O)C2O)c2cc(Cl)c(Cl)cc12` (single isomer, unassigned), the IC50 in assay [1] turned out to be 20 µM; in assay [2], 0.32 µM; in assay [3] it was 32 µM; in assay [4], 50 µM.

For the molecule `N#Cc1c(Cl)n(C2O[C@H](CO)[C@@H](O)C2O)c2cc(Cl)c(Cl)cc12` (single isomer, unassigned), the IC50 in assay [1] stood at 15 µM; in assay [2] it was 0.55 µM; in assay [3], 32 µM; in assay [4], 65 µM.

As to `CCC(=O)c1c(Cl)n(C2O[C@H](CO)[C@@H](O)C2O)c2cc(Cl)c(Cl)cc12` (single isomer, unassigned), the IC50 in assay [1] is 20 µM; in assay [2], 2.5 µM; in assay [3], above 100 µM; in assay [4], 100 µM.

Take `O=C(c1c(Cl)n(C2O[C@H](CO)[C@@H](O)C2O)c2cc(Cl)c(Cl)cc12)C(F)(F)F` (single isomer, unassigned): the IC50 came out at 15 µM in assay [1], 6.2 µM in assay [2], 32 µM in assay [3] and 20 µM in assay [4].

Turning to `CC(=O)OC[C@H]1OC(n2c(Cl)c(C#N)c3cc(Cl)c(Cl)cc32)C(O)[C@@H]1O` (single isomer, unassigned), the IC50 is 50 µM in assay [1], 2.5 µM in assay [2], 32 µM in assay [3] and 70 µM in assay [4].

For the molecule `OC[C@H]1OC(n2c(Cl)c(-c3ccsc3)c3cc(Cl)c(Cl)cc32)C(O)[C@@H]1O` (single isomer, unassigned), the IC50 in assay [1] was 45 µM; in assay [2] it was 31 µM; in assay [3] it was above 100 µM; in assay [4] it was 60 µM.

For the molecule `O=CCc1c(Cl)n(C2O[C@H](CO)[C@@H](O)C2O)c2cc(Cl)c(Cl)cc12` (single isomer, unassigned), the IC50 is above 100 µM in assay [1], 4 µM in assay [2], above 100 µM in assay [3] and 70 µM in assay [4].

Consider `O=Cc1c(Cl)n(C2O[C@H](CO)[C@@H](O)C2O)c2cc(Cl)c(Cl)cc12` (single isomer, unassigned), for which the IC50 was determined as 40 µM in assay [1], 0.23 µM in assay [2], 45 µM in assay [3] and 45 µM in assay [4].

`CC(=O)c1c(Cl)n(C2O[C@H](CO)[C@@H](O)C2O)c2cc(Cl)c(Cl)cc12` (single isomer, unassigned): the IC50 in assay [1] is 20 µM; in assay [2], 0.31 µM; in assay [3], above 100 µM; in assay [4] it was 50 µM.

Turning to `OC[C@H]1OC(n2c(Cl)c(-c3ccco3)c3cc(Cl)c(Cl)cc32)C(O)[C@@H]1O` (single isomer, unassigned), the IC50 in assay [1] was found to be 50 µM; in assay [2] it was 42 µM; in assay [3], 32 µM; in assay [4], 80 µM.

As for `OC[C@H]1OC(n2c(Cl)c(I)c3cc(Cl)c(Cl)cc32)C(O)[C@@H]1O` (single isomer, unassigned), the IC50 in assay [1] amounted to 20 µM; in assay [2] it was 12 µM; in assay [3], 32 µM; in assay [4] it was 65 µM.

In the case of `CCC(=O)c1c(Cl)n(C2O[C@H](COC(C)=O)[C@@H](O)C2O)c2cc(Cl)c(Cl)cc12` (single isomer, unassigned), the IC50 was 15 µM in assay [1], 3.2 µM in assay [2], above 100 µM in assay [3] and 100 µM in assay [4].

Regarding `CC(=O)OC[C@H]1OC(n2c(Cl)c(C(C)=O)c3cc(Cl)c(Cl)cc32)C(O)[C@@H]1O` (single isomer, unassigned), the IC50 in assay [1] was determined as 20 µM; in assay [2] it was 0.3 µM; in assay [3], 32 µM; in assay [4], 40 µM.

For the molecule `CCCC(=O)OC[C@H]1OC(n2c(Cl)c(C=O)c3cc(Cl)c(Cl)cc32)C(O)[C@@H]1O` (single isomer, unassigned), the IC50 in assay [1] was found to be 9 µM; in assay [2] it was 0.25 µM; in assay [3] it was 32 µM; in assay [4], 40 µM.

Take `Cc1c(Cl)n(C2O[C@H](CO)[C@@H](O)C2O)c2cc(Cl)c(Cl)cc12` (single isomer, unassigned): the IC50 in assay [1] is 70 µM; in assay [2], 32 µM; in assay [3], 32 µM; in assay [4] it was above 100 µM.

`COC(=O)OC[C@H]1OC(n2c(Cl)c(C=O)c3cc(Cl)c(Cl)cc32)C(O)[C@@H]1O` (single isomer, unassigned): the IC50 in assay [1] turned out to be 15 µM; in assay [2], 0.2 µM; in assay [3], 32 µM; in assay [4] it was 50 µM.

In the case of `CCC(=O)OC[C@H]1OC(n2c(Cl)c(C=O)c3cc(Cl)c(Cl)cc32)C(O)[C@@H]1O` (single isomer, unassigned), the IC50 in assay [1] came to 10 µM; in assay [2], 0.22 µM; in assay [3], 32 µM; in assay [4] it was 50 µM.

As for `Nc1nc2c(ncn2COC(CO)CO)c(=O)[nH]1` [GANCICLOVIR], the IC50 in assay [3] and in assay [4] was above 100 µM throughout.
